This is an account of results in ChEMBL document CHEMBL5230175, “The war on hTG2: warhead optimization in small molecule human tissue transglutaminase inhibitors” (RSC Med Chem, 2023).

Each structure is given as a SMILES string.

In series [1] the target is T1, Protein-glutamine gamma-glutamyltransferase (Homo sapiens, UniProt P21980).
T1 sequence (P21980 whole entry): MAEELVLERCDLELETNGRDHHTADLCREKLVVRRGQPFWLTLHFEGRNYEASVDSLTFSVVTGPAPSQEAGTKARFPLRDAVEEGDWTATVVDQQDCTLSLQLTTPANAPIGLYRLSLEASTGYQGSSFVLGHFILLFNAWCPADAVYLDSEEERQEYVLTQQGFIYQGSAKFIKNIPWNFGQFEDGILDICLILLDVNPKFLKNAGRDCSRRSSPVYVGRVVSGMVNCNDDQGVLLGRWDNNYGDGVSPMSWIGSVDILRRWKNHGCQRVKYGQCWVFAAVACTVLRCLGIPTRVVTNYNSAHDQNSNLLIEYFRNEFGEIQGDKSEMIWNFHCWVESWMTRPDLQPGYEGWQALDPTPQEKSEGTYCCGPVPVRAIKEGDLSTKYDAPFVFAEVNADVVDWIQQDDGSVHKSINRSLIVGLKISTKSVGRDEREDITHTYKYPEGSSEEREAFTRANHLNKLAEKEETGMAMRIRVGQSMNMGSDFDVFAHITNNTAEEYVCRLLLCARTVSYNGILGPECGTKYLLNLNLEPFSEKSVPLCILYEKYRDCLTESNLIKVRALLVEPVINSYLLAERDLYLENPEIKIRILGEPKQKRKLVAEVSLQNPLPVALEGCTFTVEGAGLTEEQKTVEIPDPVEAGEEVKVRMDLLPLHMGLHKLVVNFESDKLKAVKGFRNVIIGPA
In words: Irreversible inhibition of human recombinant tissue transglutaminase expressed in Escherichia coli using Cbz-Glu-(gamma-p-nitrophenylester)Gly (AL5) as substrate assessed as substrate hydrolysis by measuring KI incubated for 20 mins by colorimetric analysis.

Series [2] addresses T2, Protein-glutamine gamma-glutamyltransferase (Homo sapiens) (UniProt P21980).
T2 sequence (whole entry): T1 sequence (P21980 whole entry)
In words: Irreversible inhibition of human recombinant tissue transglutaminase expressed in Escherichia coli using Cbz-Glu-(gamma-p-nitrophenylester)Gly (AL5) as substrate assessed as substrate hydrolysis by measuring Kinact/Ki ratio incubated for 20 mins by colorimetric analysis.

The target of series [3] is T2, Protein-glutamine gamma-glutamyltransferase (Homo sapiens). In words: Irreversible inhibition of human recombinant tissue transglutaminase expressed in Escherichia coli using Cbz-Glu-(gamma-p-nitrophenylester)Gly (AL5) as substrate assessed as substrate hydrolysis by measuring Kinact/Ki ratio by linear regression analysis. The method, boiled down:
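For TG2/AL5 under Kitz–Wilson conditions (100 μM AL5, pH 6.9 MOPS, 25 °C, 405 nm), kinact/KI was taken from simple linear regression of kobs against corrected inhibitor concentration at the lowest inhibitor concentrations.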

The target is the same in series [4]. Nature of the series: Inhibition of human recombinant tissue transglutaminase expressed in Escherichia coli using Cbz-Glu-(gamma-p-nitrophenylester)Gly (AL5) as substrate assessed as substrate hydrolysis by measuring Kinact incubated for 20 mins by colorimetric analysis.
Series [5] can be described thus: GSH reactivity in aqueous buffer assessed as GSH adduct formation by measuring corrected intrinsic second order rate constant (K2 corrected) by HPLC analysis. The class given is physicochemical. The method, boiled down: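 GSH stock diluted to final 15 mM in aqueous buffer (pH 8.0 used, 7.4 too slow), reaction started with inhibitor at final 0.5 mM, 2% v/v DMSO. Incubated at 22 °C and aliquots taken over at least 5–6 half-lives. HPLC with UV 214/254 nm tracked adduct growth and inhibitor loss, fitted mono-exponentially to give pseudo-first-order kobs. kobs was divided by [thiol] and then by the thiolate fraction (pKa 8.7) to give kcorr2. Run in duplicate.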

Series [6] in a line: Ratio of Kinact/Ki for inhibition of human tissue transglutaminase assessed as substrate hydrolysis to corrected second order rate constant (K2 corrected) for GSH reactivity in aqueous buffer assessed as GSH adduct formation. Format: physicochemical.
Series [7] is described as follows: Metabolic stability in pooled cryopreserved human hepatocytes assessed as half-life at 1 uM measured upto 120 mins by LC-MS/MS analysis. The class given is ADME, cell-based, Hepatocyte. The method, boiled down:
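Samples were taken at 0, 5, 15, 30, 60 and 120 min, acetonitrile-quenched with internal standard, and analysed by LC-MS/MS. Half-life came from exponential decay of the parent/IS ratio relative to T = 0.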

Series [8] deals with T3, Protein-glutamine gamma-glutamyltransferase K (Homo sapiens) (UniProt P22735).
T3 sequence (whole entry): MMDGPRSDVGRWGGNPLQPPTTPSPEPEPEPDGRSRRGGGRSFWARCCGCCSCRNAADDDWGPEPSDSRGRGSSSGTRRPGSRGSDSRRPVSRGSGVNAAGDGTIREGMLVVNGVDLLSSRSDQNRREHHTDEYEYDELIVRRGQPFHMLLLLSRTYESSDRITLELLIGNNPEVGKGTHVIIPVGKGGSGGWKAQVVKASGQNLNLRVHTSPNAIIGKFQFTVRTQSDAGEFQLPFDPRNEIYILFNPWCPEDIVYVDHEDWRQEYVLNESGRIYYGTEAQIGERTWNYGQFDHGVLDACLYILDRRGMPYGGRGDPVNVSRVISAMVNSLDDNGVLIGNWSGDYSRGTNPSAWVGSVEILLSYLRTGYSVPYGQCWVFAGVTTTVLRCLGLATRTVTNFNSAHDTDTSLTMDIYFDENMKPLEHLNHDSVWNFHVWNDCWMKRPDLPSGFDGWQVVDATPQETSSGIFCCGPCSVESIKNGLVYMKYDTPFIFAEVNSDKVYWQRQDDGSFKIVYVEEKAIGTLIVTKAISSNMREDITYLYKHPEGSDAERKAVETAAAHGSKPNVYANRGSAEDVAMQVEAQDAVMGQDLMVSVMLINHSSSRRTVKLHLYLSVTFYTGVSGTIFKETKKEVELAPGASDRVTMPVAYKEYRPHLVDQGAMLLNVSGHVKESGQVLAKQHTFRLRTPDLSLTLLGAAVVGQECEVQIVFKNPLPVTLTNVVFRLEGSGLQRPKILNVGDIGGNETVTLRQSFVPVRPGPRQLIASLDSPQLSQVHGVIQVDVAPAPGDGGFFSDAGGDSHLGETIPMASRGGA
In words: Irreversible inhibition of human TG1 using Cbz-Glu-(gamma-p-nitrophenylester)Gly (AL5) as substrate assessed as substrate hydrolysis by measuring observed binding constant incubated for 100 mins by colorimetric assay.

The target of series [9] is T2, Protein-glutamine gamma-glutamyltransferase (Homo sapiens). In words: Irreversible inhibition of human TG2 using Cbz-Glu-(gamma-p-nitrophenylester)Gly (AL5) as substrate assessed as substrate hydrolysis by measuring observed binding constant incubated for 20 mins by colorimetric assay.
The nature of series [10]: Metabolic stability in human whole blood assessed as half-life at 1 to 5 uM measured upto 120 mins by LC-MS/MS analysis. The class given is ADME, tissue-based. As to conditions: dose 1-5 µM. The method, boiled down: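 Pooled human whole blood (K3-EDTA) was spiked to 1 or 5 μM compound. Aliquots taken at 0, 15, 30, 60 and 120 min were quenched in acetonitrile with 0.1% formic acid and internal standard, then analysed by LC-MS/MS. Percent parent remaining is the peak-area ratio versus T = 0; half-life comes from an exponential decay fit.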

For series [11], the target named is T4, Coagulation factor XIII A chain (Homo sapiens) (UniProt P00488).
T4 sequence (whole entry): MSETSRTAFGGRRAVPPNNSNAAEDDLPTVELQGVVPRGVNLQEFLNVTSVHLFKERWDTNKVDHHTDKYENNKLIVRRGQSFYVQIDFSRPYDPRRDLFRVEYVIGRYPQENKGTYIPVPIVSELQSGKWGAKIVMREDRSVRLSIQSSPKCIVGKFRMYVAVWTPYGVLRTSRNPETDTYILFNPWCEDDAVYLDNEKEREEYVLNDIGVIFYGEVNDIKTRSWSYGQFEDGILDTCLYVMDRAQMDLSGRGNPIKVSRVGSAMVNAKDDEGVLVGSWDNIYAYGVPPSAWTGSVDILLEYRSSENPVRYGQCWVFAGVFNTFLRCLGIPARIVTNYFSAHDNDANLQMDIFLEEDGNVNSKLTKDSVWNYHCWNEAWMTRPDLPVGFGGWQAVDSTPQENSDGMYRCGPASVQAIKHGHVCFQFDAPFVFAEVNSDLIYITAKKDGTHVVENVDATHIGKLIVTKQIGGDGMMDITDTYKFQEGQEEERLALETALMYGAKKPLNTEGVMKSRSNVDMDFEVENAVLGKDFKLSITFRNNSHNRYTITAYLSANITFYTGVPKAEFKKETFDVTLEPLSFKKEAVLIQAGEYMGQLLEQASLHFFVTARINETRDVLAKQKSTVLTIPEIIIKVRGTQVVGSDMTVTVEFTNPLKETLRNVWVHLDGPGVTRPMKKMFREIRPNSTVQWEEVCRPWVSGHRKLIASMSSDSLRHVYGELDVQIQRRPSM
In words: Reversible inhibition of human factor XIIIa using peptidic FRET-quenched probe A101 as substrate by fluorescence based assay relative to control. To be noted: concentration not given here.

Series [12] addresses T1, Protein-glutamine gamma-glutamyltransferase. Nature of the series: Reversible inhibition of human recombinant tissue transglutaminase expressed in Escherichia coli using Cbz-Glu-(gamma-p-nitrophenylester)Gly (AL5) as substrate assessed as substrate hydrolysis by measuring Ki incubated for 20 mins by colorimetric analysis. The procedure, abridged:
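For TG2 reversible inhibition, the same AL5 colorimetric assay (MOPS pH 6.9, 7.5 mM CaCl2, 0.25 μM TG2, 405 nm) was run at 100 and 50 μM AL5. Initial rates were taken over the first 10% conversion of the uninhibited control, and 1/v0 was plotted against [I] in a Dixon plot; Ki came from the intersection of the lines.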

For `O=C(NCC(=O)N1CCN(C(=O)C23CC4CC(CC(C4)C2)C3)CC1)C(F)Cl` (configuration not stated), the Ki in [1] was 88.5 µM. The values for the Ratio in [2] and in series [3] were 17.8 10^3/M/min and 16 10^3/M/min, respectively. The Kinact in [4] is 1.57 min⁻¹.
Take `C=C(C(=O)NCC(=O)N1CCN(C(=O)C23CC4CC(CC(C4)C2)C3)CC1)C(F)(F)F`: the Ki in series [1] came to 30.6 µM. In addition, the Ratio in series [2] is 171 10^3/M/min; in series [3], 209 10^3/M/min. In [4], the Kinact amounted to 5.22 min⁻¹.
For the compound `C=C(Cl)C(=O)NCC(=O)N1CCN(C(=O)C23CC4CC(CC(C4)C2)C3)CC1`, the K is 59.387 10^-3/M/min in series [5], 0.022 min⁻¹ in series [8] and 0.509 min⁻¹ in series [9]. The Ki in [1] amounted to 2.32 µM. For the same compound, the Ratio in series [6] was 0.053; in [2], 3130 10^3/M/min; in series [3] it was 3140 10^3/M/min. For the same compound, the half-life at 1 µM in [7] turned out to be 1.53 h. Further, the half-life at up to 5 µM in [10] amounted to 0.533 h. Also, in series [11], the inhibition worked out at 76%. The Kinact in [4] was found to be 7.28 min⁻¹.
`CC(=O)C(=O)NCC(=O)N1CCN(C(=O)C23CC4CC(CC(C4)C2)C3)CC1`: in series [12], the Ki is 154 µM.
For the compound `C#CC(=O)NCC(=O)N1CCN(C(=O)C23CC4CC(CC(C4)C2)C3)CC1`, the Ki in series [1] amounted to 70.1 µM. In addition, the Ratio in [2] is 97.5 10^3/M/min; in series [3] it was 87.7 10^3/M/min. The Kinact in series [4] was 6.83 min⁻¹.
Regarding `C=C(F)C(=O)NCC(=O)N1CCN(C(=O)C23CC4CC(CC(C4)C2)C3)CC1`, the Ki in series [1] amounted to 38.4 µM. The figures for the Ratio in [2] and in series [3] were 30.4 10^3/M/min and 28.5 10^3/M/min, respectively. Besides, the Kinact in series [4] was found to be 1.17 min⁻¹.
For `C/C=C/C(=O)NCC(=O)N1CCN(C(=O)C23CC4CC(CC(C4)C2)C3)CC1`, in [1], the Ki is 61.8 µM. Moreover, the Ratio in series [2] was 8.3 10^3/M/min; in [3] it was 6.7 10^3/M/min.
Regarding `C=C(Br)C(=O)NCC(=O)N1CCN(C(=O)C23CC4CC(CC(C4)C2)C3)CC1`, the Ki in [1] came out at 1.95 µM. Further, the values for the Ratio in [2] and in [3] were 2410 10^3/M/min and 2320 10^3/M/min, respectively. Further, the results for the K in [8] and in [9] were 0.018 min⁻¹ and 0.497 min⁻¹, respectively. Further, the Kinact in [4] stood at 4.69 min⁻¹.
As for `[N-]=[N+]=CC(=O)NCC(=O)N1CCN(C(=O)C23CC4CC(CC(C4)C2)C3)CC1`, in [1], the Ki amounted to 26.3 µM. Moreover, the Ratio in [2] was 107 10^3/M/min; in [3] it was 95 10^3/M/min. The Kinact in [4] worked out at 2.82 min⁻¹.
The corresponding values for `O=C(CN=C=S)N1CCN(C(=O)C23CC4CC(CC(C4)C2)C3)CC1` are 8.83 µM, 26.3 10^3/M/min, 17.7 10^3/M/min and 0.23 min⁻¹.
Take `C[S+]([O-])CCCCN=C=S` (configuration not stated) [SULFORAPHANE]: in series [1], the Ki came out at 366 µM. In addition, the Kinact in series [4] was 0.27 min⁻¹.
